# From paper PMC6075728 (Bioconjugate chemistry, 2017)
# “Also recorded” adds a separate entry of the source. Where a SMILES comes first, the peptide text is derived from it. Where no end group is shown, it is not given here. The star is where a group is joined. X1 = O=C(O)CN1CCN(CC(=O)O)CCN(CC(O)Cn2cc(CCCC(=O)*)nn2)CCN(CC(=O)O)CC1; PEG2 = NCCOCCOCCC(=O)O
# What was measured:
# [1] = test system: LNCaP prostate tumor xenografts (EDB-FN); assay: Contrast enhanced T1-weighted MRI, LNCaP tumor xenografts; type: in vivo, mouse (male athymic nude); details: for signal/contrast enhancement: T1-weighted MRI, up to 30 min post-injection; for contrast-to-noise ratio (CNR), range: first 30 min post-injection, i.v., 7T
# [2] = test system: other organs and normal tissues; assay: Contrast enhanced T1-weighted MRI, other organs and normal tissues; type: in vivo, mouse (male athymic nude); details: i.v.
# [3] = test system: PC3 prostate tumor xenografts (EDB-FN); assay: Contrast enhanced T1-weighted MRI, PC3 tumor xenografts; type: in vivo, mouse (male athymic nude); details: for tumor differentiation: CNR/enhancement in PC3 vs LNCaP tumors: PC3 compared with LNCaP tumors, during 30 min after injection; for signal/contrast enhancement: T1-weighted MRI, up to 30 min post-injection; for contrast-to-noise ratio (CNR), range: first 30 min post-injection, i.v. (ZD2-Gd(HP-DO3A) 0.1 mmol/kg), ZD2-Gd(HP-DO3A) vs ProHance P < 0.05 at all time points
# [4] = r1 relaxivity in PC3 tumor lysates; type: physicochemical; details: T1 mapping phantom
# [5] = Gd biodistribution / tissue retention; details: 1 week after injection, ICP-OES
# [6] = In vitro chelate stability / transmetallation in PBS with Cu2+, Ca2+, Zn2+; type: physicochemical
# PC3 and LNCaP tumors = details: after T1 mapping, about 30 min post-injection; n = 4
# LNCaP tumors = assay: Quantitative T1 mapping, LNCaP tumors; type: in vivo, mouse (male athymic nude); details: 30 min after injection
# PC3 tumors = assay: Quantitative T1 mapping, PC3 tumors; type: in vivo, mouse (male athymic nude); details: 30 min after injection
# [7] = In vivo transmetallation and urinary excretion
# [8] = T1 relaxivity at 7T in PBS; type: physicochemical; details: phantom, 3.12 - 50 μM
# Summary of the method: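 Multi-compartment phantom of the test compound in PBS at 50, 25, 12.5, 6.25 and 3.12 μM, imaged on a horizontal 7T scanner. T1 maps came from an accelerated multi-slice method combining a saturation-recovery Look-Locker sequence with spiral k-space sampling. r1 was taken from the slope of 1/T1 plotted against concentration.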
# EDB protein = EDB protein (Homo sapiens, UniProt P02751); assay: SPR binding to immobilized EDB protein; details: second (blue) trend line
# low-grade tumor = details: cited from earlier work
# [9] = test system: high-grade human prostate tumor; details: cited from earlier work
# non-cancerous tissue = details: cited from earlier work
# [10] = test system: EDB-FN in PC3 tumor sections; assay: Confocal fluorescence of PC3 tumor sections; design: species or system mouse; details: confocal microscopy
# Chain of EDB protein (P02751 1271-1359 limits assumed): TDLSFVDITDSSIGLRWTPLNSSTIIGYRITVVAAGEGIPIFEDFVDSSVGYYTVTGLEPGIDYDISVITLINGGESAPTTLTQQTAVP
molecule,measurement,setting,value
"CC(O)CN1CCN(CC(=O)[O-])CCN(CC(=O)[O-])CCN(CC(=O)[O-])CC1.[Gd+3] (centres unmarked) [ProHance, gadoteridol, reference compound]",signal/contrast enhancement,[1]; LNCaP tumors,modest contrast enhancement
same,"contrast-to-noise ratio (CNR), range","[1]; LNCaP tumors, n=5",7~10
same,contrast enhancement in other organs and normal tissues,[2],did not produce significant contrast enhancement
same,tumor differentiation: CNR/enhancement in PC3 vs LNCaP tumors,[3],not significantly different
same,signal/contrast enhancement,[3]; PC3 tumors,modest contrast enhancement
same,"contrast-to-noise ratio (CNR), range","[3]; PC3 tumors, 7T, n=5",7~11
same,r1 relaxivity,[4],3.17 mM⁻¹ s⁻¹
CC(C)[C@H](NC(=O)[C@@H](NC(=O)CCOCCOCCNC(=O)CCCc1cn(CC(O)CN2CCN(CC(=O)O)CCN(CC(=O)O)CCN(CC(=O)O)CC2)nn1)[C@@H](C)O)C(=O)N[C@@H](CCCNC(=N)N)C(=O)N[C@H](C(=O)N[C@@H](CO)C(=O)N[C@@H](C)C(=O)N[C@@H](CC(=O)O)C(=O)O)[C@@H](C)O (some centres unmarked) [ZD2-Gd(HP-DO3A)] ({X1-PEG2}-TVRTSAD-OH; C-terminus assumed),tissue retention / accumulation,"[5]; 0.1 mmol-Gd/kg tail vein, ZD2-Gd(HP-DO3A) n = 4, ProHance n = 3",minimal tissue accumulation; also recorded: same low tissue retention as ProHance; also recorded: No significant difference was seen between the two groups; also recorded: minimal body accumulation
same,"Gd3+ concentration in most organs, including brain, heart, skin",[5],below the detection limit of ICP-OES in most of the organs
same,relative Gd3+ content,"[6]; 200-min incubation in PBS with and without Cu2+, Ca2+ or Zn2+",No decrease in Gd^3+ content was observed
same,transmetallation / chelate stability,"[6]; 24 hours incubation with Cu2+, Ca2+ and Zn2+ in PBS, pH = 7.4","high chelate stability, comparable to its clinical analog ProHance, with no evident transmetallation"
same,chelation stability in vitro,"[6]; summary statement, Fig. 2",high chelate stability against transmetallation; also recorded: same high in vitro and in vivo chelation stability
same,Gd3+ concentration in tumors (ICP-OES),PC3 and LNCaP tumors,significantly higher concentration in the PC3 tumors than in the LNCaP tumors and that of ProHance in both the tumors
same,"tumor T1, post-contrast",LNCaP tumors,2.54 ± 0.13 s
same,"tumor T1, post-contrast",PC3 tumors,1.81 ± 0.07 s
same,change in relaxation rate (ΔR1),PC3 tumors; n = 4,highest relaxation rate change in the PC3 tumors among all cases
same,signal/contrast enhancement,[1]; LNCaP tumors,significantly lower signal enhancement; also recorded: not evident in slow growing LNCaP tumors; also recorded: low enhancement
same,CNR increase,"[1]; LNCaP tumors, first 30 min after 0.1 mmol/kg i.v., n=5",10~60%
same,"contrast-to-noise ratio (CNR), range","[1]; LNCaP tumors, n=5",6~9
same,CNR in LNCaP relative to PC3 tumors,"[1]; LNCaP vs PC3, P < 0.01 for 10 and 20 min, P < 0.001 for 30 min post-injection",more than two times lower
same,chelation stability in vivo,"[7]; summary statement, Fig. 7",same high in vitro and in vivo chelation stability
same,renal clearance,"[7]; urine, 24 hours post-injection",rapid clearance through renal filtration
same,injected dose excreted in urine,"[7]; within 24 hours post-injection, 0.1 mmol-Gd/kg tail vein, ICP-OES",over 95%
same,T1 relaxivity (r1),[8],3.7 mM⁻¹ s⁻¹
same,contrast enhancement in other organs and normal tissues,[2],did not produce significant contrast enhancement
same,tumor differentiation: CNR/enhancement in PC3 vs LNCaP tumors,[3],over two times higher
same,CNR increase at 10 min,"[3]; PC3 tumors, 10 min post-injection, 0.1 mmol/kg i.v., n=5",over two-fold increase
same,"contrast-to-noise ratio (CNR), peak","[3]; PC3 tumors, 30 min post-injection, 0.1 mmol/kg i.v., 7T, mean±SEM, n=5",23.7±1.68
same,CNR increase at 30 min,"[3]; PC3 tumors, 30 min post-injection, 0.1 mmol/kg i.v., n=5",over five-fold increase
same,signal/contrast enhancement,[3]; PC3 tumors,strong signal enhancement within first 10 minutes post-injection
same,"contrast-to-noise ratio (CNR), range","[3]; PC3 tumors, 7T, n=5",12~25
same,r1 relaxivity,[4],4.12 mM⁻¹ s⁻¹
same,weak binding site in SPR Scatchard plot,EDB protein,weak binding site
"Cys-Arg-Glu-Lys-Ala [CREKA-Gd(HP-DO3A), reference compound]",signal/contrast enhancement,[1]; LNCaP tumors,significant contrast enhancement in the periphery
same,tumor differentiation: CNR/enhancement in PC3 vs LNCaP tumors,[3],no significant difference
same,signal/contrast enhancement,[3]; PC3 tumors,significant contrast enhancement in the periphery
TVRTSAD [ZD2],binding to low-grade tumor,low-grade tumor,low binding
same,binding to high-grade human prostate tumor,[9],strong specific binding
same,binding in non-cancerous tissue,non-cancerous tissue,non-binding
same,colocalization with EDB-FN,[10],colocalize with the EDB-FN fibril network
same,reduction of PC3 tumor enhancement by competition,"[3]; co-injection of excess free ZD2 peptide 0.5 mmol/kg with ZD2-Gd(HP-DO3A) 0.1 mmol/kg, PC3 tumors, n=3",significantly reduced signal enhancement and CNR; also recorded: blocked the binding of the targeted agent and reduced tumor enhancement in the PC3 tumors
